Experimental data from paper PMC10993133 (iScience, 2024).

How the values were obtained:
Type in all cases: cell-based, human
MCF7 cells [1] = test: Mitochondrial membrane potential; conditions: MCF7, 1 µM, 30 hrs, JC-1, n=4
Summary of the method: (§1)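 MCF7 and MDAMB231 cells in DMEM with 10% FCS were treated 30 hrs with Dox or encapsulated test compound, then harvested. They were incubated with shaking in JC-1 (2.5 µg/mL) in PBS at 37°C for 30–35 min. Cells were washed three times for 5 min in cold PBS and resuspended. ΔΨM was taken as the 590/530 nm fluorescence ratio. Means ± S.E., n=4.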

MCF7 cells [2] = test: DNA fragmentation assay; conditions: MCF7, 30 hrs exposure, agarose gel
Summary of the method: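 MCF7 cells were seeded at 1 × 10^6 per well and exposed 30 hrs. They were lysed at RT in 0.5% Triton X-100, 15 mM EDTA, 20 mM Tris HCl. DNA was extracted with phenol/chloroform/isoamyl alcohol (25:24:1), then treated 1 hr with RNase (0.1 mg/mL) and proteinase K (1 mg/mL). It was precipitated overnight at −20°C with sodium acetate/ethanol, run on 2% agarose and stained with ethidium bromide.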

MDAMB231 cells [3] = test: Mitochondrial membrane potential; conditions: MDAMB231, 1 µM, 30 hrs, JC-1, n=4
Summary of the method: as §1

MDAMB231 cells [4] = test: ROS generation; conditions: MDAMB231, 1 µM, 24 hrs, CM-H2DCFDA, n=4
Summary of the method: (§2)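 MCF7 or MDAMB231 cells were treated 24 hrs with Dox or encapsulated test compound. Cells were scraped, pelleted and washed twice in chilled PBS, then loaded with CM-H2DCFDA (5 µM) in PBS for 20 min in the dark at 37°C. After washing, cells were lysed in PBS with 1% Tween 20. DCF fluorescence was read at ex 480/em 530 nm. Means ± S.E., n=4, versus vehicle control.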

MCF7 cells [5] = test: ROS generation; conditions: MCF7, 1 µM, 24 hrs, CM-H2DCFDA, n=4
Summary of the method: as §2

`COc1cccc2c1C(=O)c1c(O)c3c(c(O)c1C2=O)C[C@@](O)(C(=O)CO)C[C@@H]3O[C@H]1C[C@H](N)[C@H](O)[C@H](C)O1` [Dox, doxorubicin] was tested. Which “mitochondrial membrane potential (ΔΨM)” value (MCF7 cells [1]) did it give?
The value was “loss of mitochondrial membrane potential”.

And the “DNA damage (DNA laddering)” value (MCF7 cells [2])?
The value was “resulted in DNA damage”.

And the “mitochondrial membrane potential (ΔΨM)” value (MDAMB231 cells [3])?
Its value is “loss of mitochondrial membrane potential”.

What about the “increase of intracellular ROS levels” value (MDAMB231 cells [4]) of the same compound?
Its value is “comparable”.

And the “increase of intracellular ROS levels” value (MCF7 cells [5])?
Its value is “comparable”.
